Reference: ChEMBL document CHEMBL1153088, “Discovery of benzo[g]indol-3-carboxylates as potent inhibitors of microsomal prostaglandin E(2) synthase-1” (Bioorg Med Chem, 2009)
Calls of active or inactive are those of the source. The rule behind the calls is not given here.

What was measured:
[1] = molecular target: T1, Prostaglandin E synthase (Homo sapiens) (UniProt O14684); test: Inhibition of mPGES1 in IL1-beta induced human A549 cell microsomal membrane at 10 uM assessed as enzyme residual activity by PGE2 formation assay relative to untreated control; assay type: microsomes; details: Microsome
T1 sequence (whole entry): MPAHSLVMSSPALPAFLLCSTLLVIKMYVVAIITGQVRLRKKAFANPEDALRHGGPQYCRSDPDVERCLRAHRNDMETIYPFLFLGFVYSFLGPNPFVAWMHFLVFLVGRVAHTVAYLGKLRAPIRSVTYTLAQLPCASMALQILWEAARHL
Outline: (§1)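 Microsomes from A549 cells treated with IL-1β (1 ng/ml, 72 h) were used at 50 µg/ml in 0.1 M potassium phosphate pH 7.4 with 2.5 mM glutathione. Compound (DMSO 1% final) was preincubated 15 min at 4 °C, then PGH2 was added (20 µM final) for 1 min at 4 °C.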

Mus musculus [2] = test: Antiinflammatory activity in CD1 mouse assessed as inhibition of carrageenan-induced paw edema at 4 mg/kg, ip administered 30 mins before carrageenan challenge relative to untreated control; assay type: functional; details: route intraperitoneal
Outline: (§2)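 Male adult CD1 mice, n=10 per group, given the compound ip (vehicle 2% DMSO) 30 min before subplantar 1% λ-carrageenan in saline (0.05 ml). Paw volume was measured double blind by hydroplethysmometer just before injection and at 2, 4 and 6 h. Inhibition was taken at the 4 h reading versus vehicle.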

Rattus norvegicus [3] = test: Antiinflammatory activity in Wistar Han rat assessed as LTB4 level at 4 mg/kg, ip administered 30 mins before carrageenan challenge (reference value: 1.17 +/- 0.21 ng); assay type: functional; details: route intraperitoneal
Mus musculus [4] = test: Antiinflammatory activity in CD1 mouse assessed as inhibition of carrageenan-induced paw edema at 1 mg/kg, ip administered 30 mins before carrageenan challenge relative to untreated control; assay type: functional; details: route intraperitoneal; outline: as §2
[5] = molecular target: T2, Prostaglandin G/H synthase 1 (Ovis aries) (UniProt P05979); test: Inhibition of ovine COX1 assessed as residual enzyme activity at 10 uM relative to untreated control
T2 sequence (whole entry): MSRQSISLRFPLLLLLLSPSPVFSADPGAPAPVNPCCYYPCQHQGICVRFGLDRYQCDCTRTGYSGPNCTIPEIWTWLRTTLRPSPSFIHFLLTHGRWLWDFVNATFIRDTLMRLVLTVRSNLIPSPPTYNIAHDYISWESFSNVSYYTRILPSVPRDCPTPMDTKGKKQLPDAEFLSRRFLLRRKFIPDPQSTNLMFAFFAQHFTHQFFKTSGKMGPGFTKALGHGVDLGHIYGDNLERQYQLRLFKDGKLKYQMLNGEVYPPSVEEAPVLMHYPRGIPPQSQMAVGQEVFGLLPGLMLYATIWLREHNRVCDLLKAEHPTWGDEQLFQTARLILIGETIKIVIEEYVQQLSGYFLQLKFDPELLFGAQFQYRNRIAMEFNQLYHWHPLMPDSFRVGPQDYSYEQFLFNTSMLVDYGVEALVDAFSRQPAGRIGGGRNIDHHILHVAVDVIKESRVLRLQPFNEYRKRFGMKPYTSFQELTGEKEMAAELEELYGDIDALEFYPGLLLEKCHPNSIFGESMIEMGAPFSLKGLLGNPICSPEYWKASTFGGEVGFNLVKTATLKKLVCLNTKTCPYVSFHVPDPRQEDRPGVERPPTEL
Outline: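 Purified ovine COX-1 (50 units) in 1 ml of 100 mM Tris pH 8 containing 5 mM glutathione, 5 µM hemoglobin and 100 µM EDTA was preincubated with compound for 5 min at 4 °C and prewarmed 60 s at 37 °C. The reaction was started with 5 µM AA and run 5 min at 37 °C, and 12-HHT was analysed by HPLC.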

A549 = test: Toxicity in human A549 cells assessed as reduction of cell viability by MTT assay; assay type: cell-based
Outline: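 A549 cells (4×10^4 per 100 µl) were plated for 16 h, then exposed to compounds at 30 µM (DMSO ≤0.3%) for 5 h. MTT was added for 4 h, formazan was solubilized in 10% SDS/20 mM HCl, and absorbance at 595 nm was read relative to vehicle-treated cells.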

[6] = molecular target: Prostaglandin G/H synthase 1 (Homo sapiens) (UniProt P23219); test: Inhibition of COX1 in platelets assessed as inhibition of 12-HHT formation at 10 uM by RP-HPLC
Outline: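 Freshly isolated human platelets (10^8/ml PBS with 1 mM CaCl2) were preincubated with compound (DMSO ≤0.3%), then stimulated with 5 µM AA for 5 min at 37 °C. 12-HHT was extracted and quantified by RP-HPLC. Mean ± SE, n=3–5.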

Rattus norvegicus [7] = test: Antiinflammatory activity in Wistar Han rat assessed as reduction in exudate volume at 4 mg/kg, ip administered 30 mins before carrageenan challenge; assay type: functional, organism-based; set-up: dose 4 mg/kg
[8] = molecular target: T3, Prostaglandin G/H synthase 2 (Homo sapiens) (UniProt P35354); test: Inhibition of COX2 in IL1-beta induced human A549 cells assessed as 6-keto-PGF1-alpha formation up to 30 uM preincubated for 15 mins by ELISA; assay type: cell-based
T3 sequence (whole entry): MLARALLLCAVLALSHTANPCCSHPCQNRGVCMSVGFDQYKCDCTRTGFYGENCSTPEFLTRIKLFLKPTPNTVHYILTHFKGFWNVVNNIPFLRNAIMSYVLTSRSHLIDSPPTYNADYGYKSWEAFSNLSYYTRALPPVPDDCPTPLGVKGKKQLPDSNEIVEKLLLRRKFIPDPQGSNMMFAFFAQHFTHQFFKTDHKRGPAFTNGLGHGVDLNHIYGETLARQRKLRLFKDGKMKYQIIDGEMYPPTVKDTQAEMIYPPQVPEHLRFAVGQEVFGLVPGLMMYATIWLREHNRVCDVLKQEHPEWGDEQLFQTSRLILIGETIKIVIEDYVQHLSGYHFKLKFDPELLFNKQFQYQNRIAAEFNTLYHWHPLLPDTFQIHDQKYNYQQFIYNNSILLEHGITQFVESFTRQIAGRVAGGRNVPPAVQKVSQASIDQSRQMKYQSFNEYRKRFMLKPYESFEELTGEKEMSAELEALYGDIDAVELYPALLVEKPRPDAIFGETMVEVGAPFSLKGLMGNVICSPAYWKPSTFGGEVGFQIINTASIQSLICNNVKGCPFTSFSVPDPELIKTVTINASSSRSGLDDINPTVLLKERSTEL
Outline: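 A549 cells were induced with IL-1β (1 ng/ml, 72 h, 2% FCS). Cells at 5×10^6 per ml PBS with 1 mM CaCl2 were preincubated 15 min at 37 °C, then given 30 µM AA for 15 min at 37 °C, and the reaction was stopped on ice. Released 6-keto PGF1α was measured by monoclonal-antibody ELISA with β-galactosidase tracer read at 550 nm.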

Mus musculus [9] = test: Antiinflammatory activity in CD1 mouse assessed as inhibition of carrageenan-induced paw edema at 0.25 mg/kg, ip administered 30 mins before carrageenan challenge relative to untreated control; assay type: functional; details: route intraperitoneal; outline: as §2
Rattus norvegicus [10] = test: Antiinflammatory activity in Wistar Han rat assessed as reduction in inflammatory cell numbers at 4 mg/kg, ip administered 30 mins before carrageenan challenge; assay type: functional, organism-based; set-up: dose 4 mg/kg
Rattus norvegicus [11] = test: Antiinflammatory activity in Wistar Han rat assessed as PGE2 level at 4 mg/kg, ip administered 30 mins before carrageenan challenge (reference value: 2.79 +/-0.39 ng); assay type: functional; details: route intraperitoneal
Rattus norvegicus [12] = test: Antiinflammatory activity in Wistar Han rat assessed as 6-Keto PGF1alpha level at 4 mg/kg, ip administered 30 mins before carrageenan challenge (reference value: 3.00 +/- 1.02 ng); assay type: functional; details: route intraperitoneal
Prostaglandin E synthase = molecular target: T4, Prostaglandin E synthase (Homo sapiens, UniProt O14684); test: Inhibition of mPGES1 in IL1-beta induced human A549 cell microsomal membrane assessed as blockade of conversion of PGH2 to PGE2; assay type: microsomes, Microsome; outline: as §1
T4 sequence (O14684 whole entry): T1 sequence (whole entry)

Chain of Prostaglandin G/H synthase 1 (Homo sapiens) (P23219 whole entry): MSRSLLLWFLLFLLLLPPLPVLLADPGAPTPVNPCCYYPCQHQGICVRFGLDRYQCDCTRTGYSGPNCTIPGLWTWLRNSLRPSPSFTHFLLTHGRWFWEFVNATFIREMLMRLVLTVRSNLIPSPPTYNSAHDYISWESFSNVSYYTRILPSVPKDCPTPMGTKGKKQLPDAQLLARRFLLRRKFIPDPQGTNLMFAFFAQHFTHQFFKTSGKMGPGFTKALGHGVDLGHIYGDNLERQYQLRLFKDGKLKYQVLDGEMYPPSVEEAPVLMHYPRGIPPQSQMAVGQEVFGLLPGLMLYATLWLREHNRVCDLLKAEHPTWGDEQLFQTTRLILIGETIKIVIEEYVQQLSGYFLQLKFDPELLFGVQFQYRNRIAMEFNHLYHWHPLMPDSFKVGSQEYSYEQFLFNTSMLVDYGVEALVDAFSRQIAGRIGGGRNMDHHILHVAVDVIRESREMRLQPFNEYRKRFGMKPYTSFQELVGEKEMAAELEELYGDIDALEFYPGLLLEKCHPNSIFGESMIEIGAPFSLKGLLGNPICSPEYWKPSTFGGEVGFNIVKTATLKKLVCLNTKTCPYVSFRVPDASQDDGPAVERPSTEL

| Compound | Activity [1] | Activity [5] | IC50 (Prostaglandin E synthase) | also measured |
| --- | --- | --- | --- | --- |
| CCOC(=O)c1c(CCc2cccc(Cl)c2)[nH]c2ccc(O)cc12 | 65% |  |  |  |
| CCOC(=O)c1c(Cc2cccc(Cl)c2)[nH]c2c1cc(O)c1ccccc12 |  | 12% |  | inhibition in vivo at 4 mg/kg (Mus musculus [2]): 61%; Activity (Rattus norvegicus [3]): 0.6 ng; inhibition in vivo at 1 mg/kg (Mus musculus [4]): 53%; Activity (A549): Non-toxic; inhibition [6]: 43%; inhibition (Rattus norvegicus [7]): Active; inhibition [8]: inactive; inhibition in vivo at 0.25 mg/kg (Mus musculus [9]): 37%; inhibition (Rattus norvegicus [10]): Active; Activity (Rattus norvegicus [11]): 1.3 ng; Activity (Rattus norvegicus [12]): 2.02 ng |
| CCOC(=O)c1c(Cc2cccc(Cl)c2)[nH]c2c1cc(O)c1cc(OC)c(OC)cc12 |  |  |  | inhibition [5]: inactive |
| CCOC(=O)c1c(Cc2cccc(Cl)c2)[nH]c2c1cc(O)c1ccc(-c3ccccc3)cc12 | 28% | 66% | 2.8 µM |  |
| CCOC(=O)c1c(Cc2cccc(Cl)c2)n(-c2ccc(-c3ccccc3)cc2)c2ccc(O)cc12 | 25% |  | 3.1 µM | inhibition [5]: inactive |
| CCOC(=O)c1c(Cc2ccc(Cl)cc2)[nH]c2c1cc(O)c1ccccc12 | 26% | 26% | 3.4 µM |  |
| CCOC(=O)c1c(Cc2cccc(Cl)c2)[nH]c2ccc(O)cc12 | 55% |  |  |  |
| CCOC(=O)c1c(Cc2cccc(OC)c2)[nH]c2c1cc(O)c1ccccc12 |  | 89% |  |  |
| CCOC(=O)c1c(CCc2cccc(Cl)c2)[nH]c2c1cc(O)c1ccccc12 | 57% |  |  |  |
